UPR CHOP act: activators of apoptotic CHOP UPR arm, primary screen, cell-based, CHO-CHOP luciferase reporter, luminescence, uHTS; 330,000 compounds, 0.34% hits; UPR activation; percent of tunicamycin response over DMSO baseline; activation, % at 10 µM;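 active = at 10 µM dose, activation of 40% or more, normalized to positive control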
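System: CHO-CHOP luciferase reporter cell line | Buffer or medium: F12 medium containing 10% fetal bovine serum | Doses: One dose, 10 µM in 0.5% DMSO | Times: 6 h compound exposure at 37 °C after overnight seeding | Signal: Luciferase luminescence | Read-out: % activation vs tunicamycin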
CHOP inhibitor: inhibitors of CHOP promoter induction, primary screen, cell-based, unfolded protein response, luciferase reporter. inhibition, % at 10 µM. AID 2732, 2010. CHO-K1 CHOP-promoter luciferase, tunicamycin-induced, 15-18 h. 220,000 compounds, 3.8% hits;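 active = compounds that reduced the stress-induced luciferase reporter signal by more than about 70% of percent inhibition, limit read from the data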
NOD2 RIPK2 PPI: NOD2-RIPK2 binding disruptors in cells, primary screen, fluorescence, CHO cells, BLA complementation; AID 624267, 2012; Receptor-interacting serine/threonine-protein kinase 2 (Homo sapiens), O43353; 360,000 compounds, 0.38% hits; CCF4 ratio; inhibition, % at 4.98 µM; in the data active = inhibition above about 21%
TLR4-MyD88 BLA: inhibitors of TLR4-MyD88 association in cells, primary screen, cell-based, HeLa CL3-4, BLA complementation, FRET ratio; Toll-like receptor 4 (Homo sapiens) + Myeloid differentiation primary response protein …; HeLa CL3-4 TLR4/MyD88 BLA complementation; inhibition, % at 8.4 µM; 200,000 compounds, 0.18% hits; in the data active = inhibition above about 25%
TLR9-MyD88 inh: inhibitors of TLR9-MyD88 association in cells, primary screen, cell-based, CHO, BLA complementation, fluorescence; 340,000 compounds, 0.21% hits; AID 504734, 2011; inhibition, % at 4.98 µM; CCF4 FRET ratio;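 active = inhibition above the mean over all tested compounds plus 3 SD, cut at about 21% in these data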
XBP1 UPR activ: activators of adaptive XBP1 UPR arm, primary screen, cell-based, CHO-XBP1 luciferase reporter, luminescence, uHTS | 330,000 compounds, 0.33% hits | AID 463104, 2010 | activation, % at 20 µM | IRE1-XBP1 UPR activation; percent of tunicamycin response, DMSO as zero;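 active = versus positive control, 20 µM dose yields 30% or more activation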
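Material: CHO cell line with stable XBP1 luciferase reporter; schedule: 16-18 h cell attachment at 37 °C, then 6 h compound exposure; signal: glow luminescence from Steady-Glo reagent; medium: serum-containing F12 medium, 10% FBS; benchmarks: tunicamycin 10 µg/mL and vehicle-only wells; read-out: percent activation relative to tunicamycin reference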
NOD2 RIPK2 conf: NOD2-RIPK2 binding disruptors, retest, confirmation, fluorescence, CHO cells, BLA complementation, triplicate | shares compounds with NOD2 RIPK2 PPI | CCF4 FRET | inhibition, % at 4.98 µM | 1,200 compounds, 70% hits | AID 624370, 2012;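 active = mean inhibition across replicates above a set limit taken from the earlier primary screen, cut at about 21% in these data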
BLA counter: NOD2-RIPK2 counterscreen BLA reporter activity | shares compounds with NOD2 RIPK2 PPI | inhibition, % at 4.98 µM | AID 624371 | CHO BLA reporter, CCF4 FRET ratio | 1,200 compounds, 57% hits;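 active = mean inhibition above the low-control mean inhibition plus three low-control SD, cut at about 11% in these data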
Numbers stand for hits; i = inactive; nt = not tested or not shown. Only a selection was taken, and hits are over-represented in it overall.

SMILES	UPR CHOP act	CHOP inhibitor	NOD2 RIPK2 PPI	TLR4-MyD88 BLA	TLR9-MyD88 inh	XBP1 UPR activ	NOD2 RIPK2 conf	BLA counter
CCC(=O)N1CCc2cc(S(=O)(=O)N3CCN(c4cc(C)ccc4C)CC3)ccc21	i	nt	i	nt	i	i	nt	nt
COc1ccc(-c2nc(CS(=O)CC(=O)NC3CCCc4ccccc43)c(C)o2)cc1OC (configuration not stated)	i	i	27	i	i	i	i	i
O=C1COc2ccc(C(=O)CSc3nnnn3-c3ccccc3)cc2N1	i	i	i	i	i	i	nt	nt
CCOC(=O)c1cc([N+](=O)[O-])cc([N+](=O)[O-])c1Sc1ncnc2nc[nH]c12	nt	nt	39	nt	i	nt	67	i
Clc1nssc1=Nc1nncs1	i	nt	27	nt	i	i	29	i
COc1ccc(CCNc2cn[nH]c(=O)c2Cl)cc1OC	i	i	i	i	i	i	nt	nt
Cc1ccc(S(=O)(=O)N2C(=O)C(C)SC2=Nc2ccccc2)cc1 (configuration not stated)	i	i	41	i	i	i	i	i
Cc1ccc(S(=O)(=O)N2CCN(C(=O)c3cc(C4CC4)nn3-c3ccccc3)CC2)cc1	nt	nt	i	nt	i	nt	nt	nt
COc1ccc(/C=C/C(=O)c2cc(F)ccc2OC(=O)c2ccccc2)cc1OC	i	nt	26	i	i	i	i	i
N#Cc1ccccc1C[C@H](N)C(=O)NC[C@H]1O[C@@H](n2ccc(N)nc2=O)[C@H](O)[C@@H]1O	nt	nt	i	nt	i	nt	nt	nt
O=C(Nc1ccccc1Cl)c1cc(C2CCCN(C(=O)C3CCCCC3)C2)on1 (configuration not stated)	nt	nt	i	nt	nt	nt	nt	nt
CCc1cccc2c1NC(=O)C21N2CCCC2C(C(=O)c2ccc3ccccc3c2)C12C(=O)Nc1ccccc12 (configuration not stated)	i	i	i	i	i	i	nt	nt
COc1cc(Cl)ccc1OCc1cc(C(=O)N2C[C@]3(C)C[C@H]2CC(C)(C)C3)no1	i	nt	i	nt	i	i	nt	nt
CN1CCN(C2CC(=O)N(c3ccc4c(c3)OCCO4)C2=O)CC1 (configuration not stated)	i	i	24	i	i	i	i	i
CC1CCN(C(=O)CN(c2ccc(Cl)c(C(F)(F)F)c2)S(C)(=O)=O)CC1	i	i	i	i	i	i	nt	nt
COc1cc(C(=O)NC(=S)NCc2ccncc2)cc(OC)c1OC	nt	nt	i	nt	i	nt	nt	nt
CN(Cc1ccccc1C#N)S(=O)(=O)c1cccs1	i	nt	i	nt	i	i	nt	nt
C=CCOc1ccc(C(=O)/C=C2/C(=O)Nc3ccccc32)cc1	i	nt	25	nt	i	i	i	i
CCOC(=O)C[n+]1ccc2c([nH]c3ccccc32)c1C	i	nt	38	nt	i	i	i	i
Cn1c(SCC(=O)NNC(=O)Nc2ccccc2)nnc1-c1ccccc1	i	i	24	nt	i	i	i	i
COc1ccc(C(=O)/C=C2/C(=O)Nc3ccccc32)cc1	i	nt	33	nt	i	i	i	i
CCOc1c(OC(C)=O)ccc(/C=C/c2ccc3cccc(OC(C)=O)c3n2)c1[N+](=O)[O-]	i	i	i	i	i	i	nt	nt
O=C1/C(=C/c2ccc(Br)cc2)Oc2cc(O)ccc21	i	nt	25	nt	i	i	37	42
COc1ccc(NC(=O)Cn2nnc(-c3ccccc3)c2COc2ccc3ccccc3c2)cn1	nt	nt	i	nt	nt	nt	nt	nt
CCC(C)Nc1nc(-c2cccc(OC)c2O)nc2ccccc12 (configuration not stated)	i	i	i	i	i	i	nt	nt
SMILES	UPR CHOP act	CHOP inhibitor	NOD2 RIPK2 PPI	TLR4-MyD88 BLA	TLR9-MyD88 inh	XBP1 UPR activ	NOD2 RIPK2 conf	BLA counter
COc1ccc(/C=C/C(=O)c2cc(F)ccc2OC(=O)c2ccccc2OC)cc1OC	nt	i	22	i	i	nt	22	i
O=S(=O)(c1cnc(Cl)c(Br)c1)N1CCc2ccccc21	i	i	27	nt	i	i	35	i
CCOC(=O)c1cc(-c2ccncc2)nc2c1c(C)nn2C	i	i	i	i	i	i	nt	nt
COc1ccc(OC)c(NC(=O)Nc2ccc(Cl)cc2)c1	i	i	i	i	i	i	nt	nt
O=c1ccsn1Cc1ccccc1	i	i	27	i	i	i	i	i
Cc1[nH]c2ccccc2c1C1=CC(=O)C=CC1=O	nt	nt	45	nt	i	nt	62	13
CN(C)c1ccc(C=c2c3ccccc3n3c2cc(-c2ccc(Cl)cc2)[n+]3C)cc1	nt	nt	25	nt	i	nt	23	23
CC1=CC(=NOS(=O)(=O)c2ccc(C)cc2)CC(C)(C)C1	nt	nt	i	nt	nt	nt	nt	nt
Cc1cc(OCCn2cc(/C(N)=N/O)c3ccccc32)ccc1Cl	i	i	23	i	i	i	i	i
O=C(CN1C(=O)c2ccccc2S1(=O)=O)NCCSCc1cccc(Cl)c1	i	nt	29	nt	i	i	i	i
CCC(=O)OCOc1ccc(/C=C2/CCC(CN(C)C)C2=O)cc1 (configuration not stated)	nt	nt	33	nt	i	nt	35	i
Cc1ccc(O)c(NC(=O)C2CC(c3cccc(Br)c3)=NO2)c1 (configuration not stated)	i	nt	i	nt	i	i	nt	nt
CC(C)C[C@H]1CN(CCCC[C@H]2CNC(=O)C(=O)N2Cc2ccccc2)C(=O)C(=O)N1Cc1ccccc1	nt	nt	i	nt	nt	nt	nt	nt
COc1ccccc1-c1ccc(/C=C2\C=CC(=O)O2)o1	i	i	48	nt	nt	i	45	49
COc1ccc(C(=O)NCC(=O)N/N=C/C=C/c2ccccc2)cc1OC	i	i	i	i	i	i	nt	nt
CCNC(=O)C1(C)CCCN(Cc2cccc3c2OCCO3)C1 (configuration not stated)	nt	nt	i	nt	nt	nt	nt	nt
CC(C)(C)c1ccc(/C=C2\Oc3cc(O)ccc3C2=O)cc1	i	nt	24	nt	i	i	27	45
C=CCOc1ccccc1C(=O)/C=C1/C(=O)Nc2ccccc21	152	nt	65	nt	i	i	55	i
Cc1ccc2nc(N3CCN(C=O)CC3)nc(-c3ccccc3)c2c1	i	i	26	i	i	i	29	38
O=C(N/N=C/c1[nH]c2ccccc2c1Cl)c1cccc(Br)c1	i	i	24	nt	nt	i	i	31
CC(C)(C)[C@H](N)C(=O)N[C@H]1CCC2C3CC=C4C[C@@H](O)CC[C@]4(C)C3CC[C@@]21C (some centres not stated)	i	nt	21	nt	i	i	22	i

Screens as filed in PubChem.
